Values joined by “and” are separate entries in the source; they are usually repeats but may differ in a detail not shown here. Equal values may be shown once. Read-outs that look alike come from different tables or passages of the source. Blank lines part the entries; values can stand above or below the compound they belong to.
What was measured:
[1] = target: T1, LiTryS (Leishmania infantum trypanothione synthetase) (Leishmania infantum, UniProt A4I2Z3); assay: TryS activity end-point assay; type: biochemical; settings: for IC50: ± 2σ, ∼30 assumed for 50 ± 5% inhibition at 30 µM; for % TryS inhibition at 30 µM, LiTryS: NA = not active (enzyme activity > 95%)
T1 sequence (A4I2Z3 1-652): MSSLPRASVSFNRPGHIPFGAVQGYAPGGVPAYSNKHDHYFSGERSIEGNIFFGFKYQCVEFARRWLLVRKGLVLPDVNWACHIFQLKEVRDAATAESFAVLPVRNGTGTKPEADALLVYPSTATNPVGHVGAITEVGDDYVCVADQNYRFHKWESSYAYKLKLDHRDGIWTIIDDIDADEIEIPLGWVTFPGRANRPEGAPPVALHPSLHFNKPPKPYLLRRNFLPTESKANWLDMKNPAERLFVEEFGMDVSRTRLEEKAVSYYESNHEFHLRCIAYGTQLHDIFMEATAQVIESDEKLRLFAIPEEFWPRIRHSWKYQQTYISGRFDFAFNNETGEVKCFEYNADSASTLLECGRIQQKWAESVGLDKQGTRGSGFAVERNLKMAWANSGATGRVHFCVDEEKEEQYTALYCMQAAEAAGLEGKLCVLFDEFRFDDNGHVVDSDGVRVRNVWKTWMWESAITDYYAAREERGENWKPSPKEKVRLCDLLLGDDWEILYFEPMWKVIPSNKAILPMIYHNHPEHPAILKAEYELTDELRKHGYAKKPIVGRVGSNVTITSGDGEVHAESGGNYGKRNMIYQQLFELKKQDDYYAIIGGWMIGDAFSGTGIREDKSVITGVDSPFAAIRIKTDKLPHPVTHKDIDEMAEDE
In short: (§1)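 Recombinant TryS end-point assay in 100 mM HEPES pH 7.4 with 5 mM DTT, 10 mM MgSO4 and 0.5 mM EDTA. ATP was 150 µM and spermidine 2 mM. GSH was 0.25 mM for LiTryS, 0.05 mM for TbTryS and 0.57 mM for TcTryS. Enzyme started the reaction and BIOMOL Green stopped it after 15 min. A650 was read after 20 min at room temperature. Values were corrected with no-enzyme blanks and for compound interference with phosphate. At least quadruplicates; IC50 is given ± 2σn-1.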

TbTryS = target: T2, TbTryS (Trypanosoma brucei brucei, UniProt Q8IEX1); assay: TryS activity end-point assay; type: biochemical; settings: IC50 value, TbTryS, ± 2σ; ~30 assumed for 50 ± 5% inhibition at 30 µM
T2 sequence (Q8IEX1 1-627): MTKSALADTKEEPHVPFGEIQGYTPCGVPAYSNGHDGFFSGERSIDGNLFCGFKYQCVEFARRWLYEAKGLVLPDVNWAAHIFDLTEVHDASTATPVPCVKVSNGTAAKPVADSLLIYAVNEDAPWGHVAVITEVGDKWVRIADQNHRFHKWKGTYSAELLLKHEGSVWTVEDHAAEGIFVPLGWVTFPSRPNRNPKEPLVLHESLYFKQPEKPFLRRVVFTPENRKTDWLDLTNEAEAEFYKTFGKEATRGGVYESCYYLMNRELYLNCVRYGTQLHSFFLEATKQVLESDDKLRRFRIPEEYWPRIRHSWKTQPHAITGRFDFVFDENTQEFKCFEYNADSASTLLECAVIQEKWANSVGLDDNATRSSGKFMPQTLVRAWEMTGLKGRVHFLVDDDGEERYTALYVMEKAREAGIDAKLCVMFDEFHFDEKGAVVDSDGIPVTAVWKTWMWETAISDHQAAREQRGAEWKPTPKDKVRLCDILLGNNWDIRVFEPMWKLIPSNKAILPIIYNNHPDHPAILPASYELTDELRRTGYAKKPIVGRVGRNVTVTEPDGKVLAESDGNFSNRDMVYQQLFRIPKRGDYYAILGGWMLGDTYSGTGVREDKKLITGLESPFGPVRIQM
In short: as §1

[2] = tested on: L. braziliensis amastigotes; assay: Macrophage infection assay, L. braziliensis amastigotes; type: cell-based, Leishmania braziliensis; settings: for activity at 10 µM: Leishmania braziliensis, Macrophage, read-out: % infection by L. braziliensis at 10 µM
In short: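 J774 macrophages were plated on coverslips at 1 × 10^5 cells/mL in DMEM with 1% FBS. They were infected with stationary-phase L. braziliensis promastigotes (MHOM/BR/01/BA788; 1:20) for 2 h at room temperature, then 22 h at 35 °C. After washing, cells got test compound (5 or 10 µM, or 10–0.01 µM) in 1% DMSO for 24 h at 37 °C and 5% CO2. Cells were EtOH-fixed and DAPI-stained, and 100–200 macrophages were imaged. % infected cells is relative to DMSO.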

Cytotoxicity assay = type: cell-based, mouse; settings: mouse, J774 macrophages (ATCC TIB67), non-infected
In short: (§2)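 J774 mouse macrophages were grown in DMEM with 10% FBS and penicillin/streptomycin at 37 °C in humidified 5% CO2. Cells were seeded at 6 × 10^4 cells/mL and exposed the next day for 24 h to test compound at 100 to 0.001 µM (200 µM for one compound). The WST-1 signal was read at A450. % cytotoxicity was calculated against DMSO-treated and untreated cells, and CC50 is given ± σn–1.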

[3] = tested on: Mouse macrophages from the cell line J774; assay: Cytotoxicity assay; type: cell-based; settings: 24 h, non-infected J774
In short: as §2

[4] = 24 h, relative to infected non-treated macrophages

Structure (SMILES): CCNC(=O)CN1C(=O)Cc2c([nH]c3ccc(Br)cc23)-c2ccc(Cl)cc21 [Compound 11]
- IC50 ([1]; IC50 value, LiTryS): 1.5 ± 0.2 µM

Structure (SMILES): O=C(CN1C(=O)Cc2c([nH]c3ccc(Br)cc23)-c2ccc(Cl)cc21)Nc1ccccc1 [Compound 19]
- IC50 ([1]; IC50 value, LiTryS): ~30 µM
- IC50 (TbTryS): 30 µM

Structure (SMILES): CC(C)(C)NC(=O)CN1C(=O)Cc2c([nH]c3ccc(Br)cc23)-c2ccc(Cl)cc21 [Compound 15]
- IC50 ([1]; IC50 value, LiTryS): 2.3 ± 0.4 µM
- activity at 10 µM ([2]; 24 h): 104 ± 1%
- cytotoxicity at 24 h, 100 µM (Cytotoxicity assay): 48 ± 8%

Structure (SMILES): CN1CCN(CCNC(=O)CN2C(=O)Cc3c([nH]c4ccc(Br)cc34)-c3ccc(Cl)cc32)CC1 [Compound 33]
- IC50 ([1]; IC50 value, LiTryS): 1.1 ± 0.3 µM

Structure (SMILES): CCN(CC)C(=O)CN1C(=O)Cc2c([nH]c3ccc(Br)cc23)-c2ccc(Cl)cc21 [Compound 12]
- IC50 ([1]; IC50 value, LiTryS): 0.5 ± 0.1 µM
- activity at 10 µM ([2]; 24 h): 82 ± 14%
- cytotoxicity at 24 h, 100 µM (Cytotoxicity assay): 24 ± 8%
- IC50 (TbTryS): ~30 µM

Structure (SMILES): CCN(CC)CCNC(=O)CN1C(=O)Cc2c([nH]c3ccc(Br)cc23)-c2ccc(Cl)cc21 [Compound 28]
- IC50 ([1]; IC50 value, LiTryS): 0.5 ± 0.1 µM
- % infection by L. braziliensis at 5 µM [2, 4]: 38 ± 1 at 5 µM %
- SI, L. braziliensis amastigotes ([2]; selectivity index, macrophage CC50 and amastigote EC50): 2
- CC50 ([3]; read-out: CC50, macrophages): 6 ± 1 µM

Structure (SMILES): O=C1Cc2c([nH]c3ccc(Br)cc23)-c2ccc(Cl)cc2N1CCO [Compound 2]
- IC50 ([1]; read-out: IC50 value, LiTryS): ~30 µM

Structure (SMILES): O=C(CN1C(=O)Cc2c([nH]c3ccc(Br)cc23)-c2ccc(Cl)cc21)NC1=NCCS1 [Compound 17]
- IC50 ([1]; IC50 value, LiTryS): ~30 µM

Structure (SMILES): CC(C)(C)OC(=O)CN1C(=O)Cc2c([nH]c3ccc(Br)cc23)-c2ccc(Cl)cc21 [Compound 6]
- IC50 ([1]; read-out: IC50 value, LiTryS): 2.4 ± 0.3 µM
- % infection by L. braziliensis at 10 µM ([2]; 10 µM, 24 h, relative to infected non-treated macrophages): 89 ± 13%
- % cytotoxicity at 100 µM, macrophages ([3]; 100 µM): 64 ± 0%

Structure (SMILES): O=C(CN1C(=O)Cc2c([nH]c3ccc(Br)cc23)-c2ccc(Cl)cc21)Nc1ncco1 [Compound 18]
- IC50 ([1]; read-out: IC50 value, LiTryS): 20.1 ± 1.5 µM

Second part, led by results:

- IC50 ([1]; IC50 value, LiTryS): 3 ± 0.7 µM
Structure (SMILES): COC(=O)CN1C(=O)Cc2c([nH]c3ccc(Br)cc23)-c2ccc(Cl)cc21 [Compound 4]

- IC50 ([1]; IC50 value, LiTryS): 0.5 µM
Structure (SMILES): CN(C)C(=O)CN1C(=O)Cc2c([nH]c3ccc(Br)cc23)-c2ccc(Cl)cc21 [Compound 10]
- % infection by L. braziliensis at 5 µM [2, 4]: 72 ± 4 at 5 µM %
- cytotoxicity at 24 h, 100 µM (Cytotoxicity assay): 21 ± 1%

- % TryS inhibition at 30 µM, LiTryS [1]: inactive
Structure (SMILES): O=C(O)CN1C(=O)Cc2c([nH]c3ccc(Br)cc23)-c2ccc(Cl)cc21 [Compound 3]

- IC50 ([1]; IC50 value, LiTryS): 0.5 ± 0.2 µM
Structure (SMILES): O=C(CN1C(=O)Cc2c([nH]c3ccc(Br)cc23)-c2ccc(Cl)cc21)N1CCCC1 [Compound 25]
- activity at 10 µM ([2]; 24 h): 68 ± 8%
- cytotoxicity at 24 h, 100 µM (Cytotoxicity assay): 69%

- IC50 ([1]; IC50 value, LiTryS): 30 µM and ~30 µM
Structure (SMILES): CC(C)(C)OC(=O)N1CCN(C(=O)CN2C(=O)Cc3c([nH]c4ccc(Br)cc34)-c3ccc(Cl)cc32)CC1 [Compound 22]

- % TryS inhibition at 30 µM, LiTryS [1]: 36.2 ± 3.6%
Structure (SMILES): CCOC(=O)CN1C(=O)Cc2c([nH]c3ccc(Br)cc23)-c2ccc(Cl)cc21 [Compound 5]

Source: PMC7717452 (Journal of Enzyme Inhibition and Medicinal Chemistry, 2020)
